System: MS2 coat protein
Experiment: apparent Kd, MS2 coat protein; higher = weaker binding; RNA-MaP array; FMN 200 µM where present
Summary of the method: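 Apparent Kd: the median of filtered binding-curve fits from single clusters. Designs were transcribed on Illumina sequencing-chip clusters by stalled E. coli RNA polymerase and titrated with SNAP-549-labelled MS2 coat protein from 0.7 or 1.5 nM, doubling to 3 µM, in 100 mM Tris-HCl pH 7.5, 80 mM KCl, 4 mM MgCl2, BSA, DTT, yeast tRNA and Tween-20. Each series ran without and then with constant ligand, and green signal was normalised to red-channel RNA signal and control-cluster median Fmax.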

[1] = designed as: OFF switch for flavin mononucleotide, no ligand
[2] = ligand present: flavin mononucleotide, designed as: OFF switch for flavin mononucleotide
[3] = designed as: ON switch for flavin mononucleotide, no ligand
[4] = ligand present: flavin mononucleotide, designed as: ON switch for flavin mononucleotide

| Sequence | apparent Kd [1] [nM] | apparent Kd [2] [nM] | apparent Kd [3] [nM] | apparent Kd [4] [nM] |
| --- | --- | --- | --- | --- |
| AAUUAUUUUUGAGGAUAUGGUGGUGAAACACCACCAGAAGGCGGAAUAAACAUGAGGAUCACCCAUGUGAGCCUGAUGCUUAUG | 21.3 | 40.5 |  |  |
| GGACAUUUACAGAAGGGCAAGUUGGAUCGCGGAUAACGCGAUCCGACUUGCAGGAUAUGUUGAACAUGAGGAUCACCCAUGUCC |  |  | 12 | 9.8 |
| UUGAUGUCAGGAUAUGCUUAAUAUAUUUUAUUAUAAUAUAUACAUGAGGAUCACCCAUGUAGAAGGGACAUUGU | 28.7 | 23.8 |  |  |
| ACGACGAAAGUCGAACGAUGUAGCAGAAGGACAUGAGGAUCACCCAUGUCAGCUGUAAAAGCCAUGUAGGAUAUGCUACAUCGA | 3.51 | 4.4 |  |  |
| UUGGACCUAGGAUAUACAUGAGGAUCACCCAUGUUGGCGCACGCCCACCUGGGCCCGAGUAGAAGGAGGAAUGU | 18.9 | 20.3 |  |  |
| CAUGGCACGUAGGAUAUCUCGCAGCCCGGCUGCAGAGAAGGACGUACAUGAGGAUCACCCAUGUAUGAUCCAAA | 24.5 | 49.2 |  |  |
| UGUCGGAGCAGAGGAUAUUACAUGAGGAUCACCCAUGUGGAAAAACCAAGCUGGAAACAGCAAUGUAAGAAGGCUGCUCCGACA | 487 | 804 |  |  |
| ACAUGAGGAUCACCCAUGUAUUACAUGGUUAAGUUUAUUAACAGAAGGCGAAAUUACCACUUUUUCGAGGAUAUGUUUUCUAUA | 45.1 | 58.4 |  |  |
| GCGUGUCAUGUAGGAUAUGACACAGGAAACUGGUCAGAAGGACAUGAGGAUCACCCAUGUAAAAUGUUCAAGAAUAACGCAUGC | 40.6 | 137 |  |  |
| UUUUAACAUGAGGAUCACCCAUGUGAGGAUAUCGAAAUUUAUAUUAAUAUUUAUUAUACGAGAAGGCACAUUUU | 73.6 | 97 |  |  |
| UGUGCGUUGAUCUUCGAUCGGAGUACAUGAGGAUCACCCAUGUAGGAUAUUCAAAGACGCAGAUAGGAGAAGGACAUCGGAUUA | 9.63 | 8.83 |  |  |
| CAGUACUGAGGAUAUACAUGAGGAUCACCCAUGUGCCUUAGCUAGGAUACUAGCAUUAGUAGAAGGCAGUACUG | 14.1 | 158 |  |  |
| CUUUUGUGAGGAUAUCAGUAGUAAUUAAAUAAAAUUACUACUGAGAAGGCACAUGAGGAUCACCCAUGUUCCUC | 41.3 | 338 |  |  |
| UCACGGGUUUGAGGAUAUAUAUUUAUUAUUUUAAUAGAAGGCAAAGAGAUAGUUUUUUCACUAUACAUGAGGAUCACCCAUGUU | 41.5 | 36 |  |  |
| ACCCGCAAACGUUGGAAUCGUAAGAGAAGGUGGACAUGAGGAUCACCCAUGUGCAUCCUGCGUUCCAAGGAUAUCUUACUGAAU | 10.9 | 48 |  |  |
| GGUGCACGCACAGGAUAUCCGGCGGAGCUCGUCGGAGAAGGGUGACAUGAGGAUCACCCAUGUACGUGCAACUUAGUUUAAGAG |  |  | 20 | 19 |
| GAAUUCGCAUGAGGAUAUGCACUCAUUUCAUGUGCAGAAGGUAUUUCAUUAGACAUGAGGAUCACCCAUGUAUUGGUCACUAAC |  |  | 21.5 | 16.6 |
| GUGCUCGUGUGAGGAUAUGCCGCCGUUUCGGCUGCAGAAGGUGCUACGUUACAUGAGGAUCACCCAUGUCUCUGUUGUUUCGUG |  |  | 21 | 21.4 |
| CCUAUGUGAGGAUAUCACUGGUCUUCUCACUGGAUGACCAGUGAGAAGGCACAUGAGGAUCACCCAUGUCGGUG | 436 | 349 |  |  |
| GGCUGGUGAGCAGGAUAUGGUCGUGCCUUUGUUCGUGGUCCCACAUGAGGAUCACCCAUGUUCGACCAGAAGGGCUGACUUGAG | 31 | 18.9 |  |  |
| UCUGCAUAGUCAGGAUAUGCAAAGUAAUGUAUGGAAACAUACAUUACAACAUGAGGAUCACCCAUGUAGAAGGGACUGUGCAGA | 14 | 13 |  |  |
| UUUAUUUUUACAGGAUAUCAUCUAUUUAACUCAUGCACAUGUUUACAUGAGGAUCACCCAUGUUUUGAGAAGGGUAUUGAAACA |  |  | 246 | 259 |
| ACAUGAGGAUCACCCAUGUAACAUGUGAAUUAAUUCUUUAACAGAAGGCGAAUAUAUAACAUUGUCGAGGAUAUGUACUUAUGU | 9.85 | 7.41 |  |  |

— the EternaBench riboswitch data
